Measurements collected from several papers.
Compare with care: the assays were run in different laboratories.
ABHD6: Monoacylglycerol lipase ABHD6 (ABHD6, Homo sapiens, UniProt Q9BV23)
Cathepsin F: Cathepsin F (Homo sapiens, UniProt Q9UBX1)
GRK2: Beta-adrenergic receptor kinase 1 (GRK2, Homo sapiens, UniProt P25098)

With `C#Cc1n[nH]c2c(-c3cn([C@@H](C)c4ccccn4)c(=O)[nH]c3=O)cc(F)cc12` the inhibition was 5.7% (Calcium/calmodulin-dependent protein kinase type 1 (CAMK1, Homo sapiens, UniProt Q14012); enzyme activity, inhibitor; 0.1 µM).
For `Cc1ccccc1N(C)C(=O)Oc1nsnc1N1CCCCC1`, the inhibition was 17% (ABHD6; enzyme activity, inhibitor, fluorescence; 1 µM, lysate).
`N=C(N)c1ccc2cc(OC(=O)c3ccc(N=C(N)N)cc3)ccc2c1` has an inhibition of 0% (Cathepsin F; enzyme activity, inhibitor; 10 µM).
The inhibition of `C#Cc1n[nH]c2c(-c3cn([C@@H](C)c4ccccc4)c(=O)[nH]c3=O)cc(F)cc12` is reported as 4% (RAC-beta serine/threonine-protein kinase (AKT2, Homo sapiens, UniProt P31751); enzyme activity, inhibitor; 0.1 µM).
`CCOC(=O)c1ccc(OC(=O)CCCCCNC(=N)N)cc1` has an inhibition of 2% (Cathepsin F; enzyme activity, inhibitor; 10 µM).
With `CN(C)C(=O)Oc1nsnc1N1CCCCC1` the inhibition was 10% (ABHD6; enzyme activity, inhibitor, fluorescence; 1 µM, lysate).
The inhibition of `COc1cc2c3c(c1OC)-c1cc4c(cc1CC3N(C)CC2)OCO4` (racemic) is reported as 92.8% (5-hydroxytryptamine receptor 5A (HTR5A, Homo sapiens, UniProt P47898); ligand displacement, radioligand; 10 µM).
The inhibition of `CCN(CC)CCCC[C@H](NC(=O)[C@H](CC(C)C)NC(=O)[C@H](C)NC(=O)[C@H](Cc1ccccc1)NC(=O)c1ccc(C(C)(C)C)cc1)C(=O)N[C@@H](CO)C(=O)OC` is reported as -10% (Neurotensin receptor type 1 (NTSR1, Homo sapiens, UniProt P30989); ligand displacement, radioligand; 10 µM).
With `Cn1cc(-c2cccc(N3CCc4c(sc5c4CC(C)(C)C5)C3=O)c2CO)cc(Nc2ccncn2)c1=O` the inhibition was 14% (GRK2; enzyme activity, inhibitor; 1 µM).
With `CN(C)C(=O)COC(=O)Cc1ccc(OC(=O)c2ccc(NC(=N)N)cc2)cc1` the inhibition was 0% (Cathepsin F; enzyme activity, inhibitor; 10 µM).
`CN(CCN1CCC(OC(=O)Nc2ccccc2-c2ccccc2)CC1)C(=O)c1ccc(CN2CCC(C(N)=O)CC2)cc1` gave an inhibition of 22% (Histamine H2 receptor (Cavia porcellus, UniProt P47747); ligand displacement, radioligand; 1 µM).
`Cn1cc(-c2cc(F)cc(N3CCn4c(cc5c4CCCC5)C3=O)c2CO)cc(Nc2ccc(N3CCN(C4COC4)CC3)cn2)c1=O` gave an inhibition of -1% (GRK2; enzyme activity, inhibitor; 0.1 µM).
The inhibition of `COCc1c(-c2cc3cc(C)cc(OC)c3s2)c2c(N)ncnn2c1CN1CCNC(=O)C1` is reported as 89% (Mitogen-activated protein kinase kinase kinase 19 (MAP3K19, Homo sapiens, UniProt Q56UN5); cell-free assay, competition with immobilised ligand; 1 µM).
For `c1ccc(C(NCCNC(c2ccccc2)c2ccccc2)c2ccccc2)cc1`, the inhibition was 10% (D(4) dopamine receptor (DRD4, Homo sapiens, UniProt P21917, del265-296); cell-free assay; 10 µM).
